Experimental data collected from several papers.
Each line is one published result; the experiments were not run side by side.
LCK: Tyrosine-protein kinase Lck (LCK, Homo sapiens, UniProt P06239)

Cc1cnn2ncc(-c3ccnc(N(C)C)n3)c2c1
remaining signal (LCK; cell-free assay; 1 µM): 100%

CC(=O)C1=C(C)N(c2cccc(C(F)(F)F)c2)C(=O)N[C@@H]1c1ccc(C#N)nc1
remaining binding (LCK; cell-free assay; competition with immobilised ligand; 1 µM): 100%

FC(F)(F)Oc1cccc(-c2cnc3ccc(-c4ccncc4)nn23)c1
activity vs control (LCK; enzyme activity; inhibitor; radiometric; 1 µM): 35%

Cc1cc(-n2nc(Cc3cc(F)cc(C(F)(F)F)c3)nc2C)ccc1C(N)=O
remaining binding (LCK; cell-free assay; competition with immobilised ligand; 1 µM): 100%

Cc1cc(NC(=O)c2cccc3cc(-c4cccc5[nH]nc(N)c45)ccc23)ccc1F
activity vs control (Tyrosine-protein kinase Lck, phosphorylated (LCK, Homo sapiens, UniProt P06239); enzyme activity; inhibitor; 0.1 µM): 88%

Cc1cn(-c2cc(NC(=O)c3ccc(C)c(Nc4nccc(-c5cccnc5)n4)c3)cc(C(F)(F)F)c2)cn1
activity vs control (LCK; enzyme activity; inhibitor; 0.5 µM): 22.2%

Cc1ccc(C(=O)NCc2ccsc2)cc1C#Cc1cn(C(C)C)c2ncnc(N)c12
activity vs control (LCK; enzyme activity; inhibitor; 1 µM): 3%

CSc1cccnc1N1CCN(Cc2nc3ccccc3[nH]2)CC1
remaining binding (LCK; binding; competition with immobilised ligand; 1 µM): 100%

Cc1ccc(Nc2nccc(N(C)c3ccc4c(C)n(C)nc4c3)n2)cc1S(N)(=O)=O
inhibition (LCK; enzyme activity; inhibitor; 10 µM): 99%

CNc1cccc2cc(C(=O)Nc3ccc(C(=O)O)cc3)c(=O)[nH]c12
inhibition (LCK; enzyme activity; inhibitor; 10 µM): 0.91%

C[C@@H](c1cccc(C#N)c1)n1cc(Cl)cc(C(N)=O)c1=N
remaining binding (LCK; binding; competition with immobilised ligand; 1 µM): 90%

O=C1c2ccccc2-c2n[nH]c3cccc1c23
activity vs control (LCK; enzyme activity; inhibitor; 0.5 µM): 97.1%

CNC(=O)c1cc2c(Oc3ccc(NC(=O)C4(C(=O)Nc5ccc(F)cc5)CC4)cc3)ccnc2cc1OC
inhibition (LCK; enzyme activity; inhibitor; radiometric; 1 µM): 99%

C=CC(=O)Nc1cc(Nc2nccc(Nc3cc(Cl)c(F)cc3C(C)(C)O)n2)c(OC)cc1N1CC[C@@H](N(C)C)C1
inhibition (LCK; enzyme activity; inhibitor; 1 µM): 37%

CN(C)C1CCN(CC#Cc2nn(C3CCCC3)c3nc(NCc4ccccc4)ncc23)C1 (stereo not drawn)
inhibition (LCK; enzyme activity; inhibitor; FRET; 0.1 µM): 17%

COc1cc(/C=C/C(=O)CC(=O)/C=C/c2ccc(O)c(OC)c2)ccc1O
activity vs control (LCK; enzyme activity; inhibitor; 1 µM): 80%

O=C(O)c1cc(-c2ccc(C3CCNCC3)cc2)c2ccc(-c3ccc(C(F)(F)F)cc3)cc2c1
remaining binding (LCK; cell-free assay; competition with immobilised ligand; 1 µM): 100%

COc1cc2ncnc(Nc3ccc(Oc4ccccc4)c(C)c3C)c2cc1OC
inhibition (LCK; enzyme activity; inhibitor; 1 µM): 83%

CNC(=O)Nc1ccc2c(c1)[C@@]1(CC2)OC(=O)N(CC(=O)N(Cc2ccc(F)cc2)[C@@H](C)C(F)(F)F)C1=O
remaining binding (LCK; cell-free assay; competition with immobilised ligand; 1 µM): 86%

CNC(=O)c1ccccc1Nc1cc(Nc2ccc(N3CCOCC3)cc2OC)ncc1C(F)(F)F
inhibition (LCK; enzyme activity; inhibitor; 1 µM): > 50%

CCS(=O)(=O)c1cc2cc(C[C@](O)(CC(C)(C)c3ccc(F)cc3C(N)=O)C(F)(F)F)[nH]c2cn1
remaining binding (LCK; cell-free assay; competition with immobilised ligand; 1 µM): 100%

CNCc1ccc(-c2cc(-c3nc(-c4ccc(S(=O)(=O)C(C)C)cc4)cnc3N)on2)cc1
inhibition (LCK; enzyme activity; inhibitor; 2 µM): 64%

C[C@@H]1CN(c2cc(-c3nn(C)c4ccc(OC5(C)CC5)cc34)ncn2)C[C@H](C)O1
remaining binding (LCK; cell-free assay; competition with immobilised ligand; 1 µM): 94%

CN(C)c1ncc(F)c(-c2cnn3ncccc23)n1
remaining signal (LCK; cell-free assay; 1 µM): 76%
